Laboratory results from ChEMBL document CHEMBL5104204, “Synthesis and in vitro anticancer evaluation of novel flavonoid-based amide derivatives as regulators of the PI3K/AKT signal pathway for TNBC treatment” (RSC Med Chem, 2022).

Legend:
Format in all cases: functional, cell-based
GTL 16 cell line = test: Antitumor activity against human GTL 16 cell line assessed as inhibit cell proliferation incubated for 72 hrs by CCK-8 assay; settings: GTL 16, 72 h
Summary of the method: (§1)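 CCK8 viability readout. Culture media: HCC1937, A549, HeLa and GTL-16 in RPMI 1640; MDA-MB-231, MCF-7 and HepG2 in high-glucose DMEM; all with 10% FBS and penicillin/streptomycin, 37 °C, 5% CO2. 4×10^3–6×10^3 cells/well, 24 h, then compounds in serum-free medium, 72 h at 37 °C. 10% CCK8, 2 h, OD 450/630 nm. Five wells per group; IC50 from inhibition rate; three independent experiments, mean ± SD.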

HeLa = test: Antitumor activity against human HeLa cells assessed as inhibit cell proliferation incubated for 72 hrs by CCK-8 assay; summary of the method: as §1
A549 = test: Antitumor activity against human A549 cells assessed as inhibit cell proliferation incubated for 72 hrs by CCK-8 assay; settings: A549, 72 h; summary of the method: as §1
MDA-MB-231 = test: Antitumor activity against human MDA-MB-231 cells assessed as inhibit cell proliferation incubated for 72 hrs by CCK-8 assay; settings: MDA-MB-231, 72 h; summary of the method: as §1
HepG2 = test: Antitumor activity against human HepG2 cells assessed as inhibit cell proliferation incubated for 72 hrs by CCK-8 assay; settings: HepG2, 72 h; summary of the method: as §1
HCC1937 = test: Antitumor activity against human HCC1937 cells assessed as inhibit cell proliferation incubated for 72 hrs by CCK-8 assay; settings: HCC1937, 72 h; summary of the method: as §1
MCF7 = test: Antitumor activity against human MCF7 cells assessed as inhibit cell proliferation incubated for 72 hrs by CCK-8 assay; settings: MCF7, 72 h; summary of the method: as §1

Row | Compound | IC50 (GTL 16 cell line) | IC50 (HeLa) | IC50 (A549) | IC50 (MDA-MB-231) | IC50 (HepG2) | IC50 (HCC1937) | IC50 (MCF7)
1 | O=C(Nc1cccc(-c2oc3cc(-c4ccc(F)cc4)ccc3c(=O)c2O)c1)c1cccc(F)c1 | 15.8 µM | 8.78 µM | 15.4 µM | 2.51 µM | 15.5 µM | 6.59 µM | 5.77 µM
2 | CCCc1ccc(C(=O)Nc2cccc(-c3oc4cc(-c5ccc(F)cc5)ccc4c(=O)c3O)c2)cc1 | 20.4 µM | 8.79 µM | 47.6 µM | 32.2 µM | 51.5 µM | 15.3 µM | 36.8 µM
3 | O=C(Nc1cccc(-c2oc3cc(-c4ccc(F)cc4)ccc3c(=O)c2O)c1)c1cc(F)cc(F)c1 | 7.41 µM | 3.38 µM | 7.62 µM | 2.44 µM | 4.96 µM | 2.07 µM | 2.49 µM
4 | O=C(Nc1cccc(-c2oc3cc(-c4ccc(F)cc4)ccc3c(=O)c2O)c1)c1ccccc1F | 17.4 µM | 5.63 µM | 4.41 µM | 7.24 µM | 10.1 µM | 10.8 µM | 7.57 µM
5 | COc1cccc(C(=O)Nc2cccc(-c3oc4cc(-c5ccc(F)cc5)ccc4c(=O)c3O)c2)c1 | 12.5 µM | 5.65 µM | 10.8 µM | 9.16 µM | 9.95 µM | 18.9 µM | 15.3 µM
6 | Cc1cc(C)cc(C(=O)Nc2cccc(-c3oc4cc(-c5ccc(F)cc5)ccc4c(=O)c3O)c2)c1 | 13.5 µM | 5.54 µM | 3.74 µM | 11.9 µM | 13.4 µM | 4.86 µM | 20.4 µM
7 | O=C(Nc1cccc(-c2oc3cc(-c4ccc(F)cc4)ccc3c(=O)c2O)c1)c1ccc(F)cc1 | 14.6 µM | 5.35 µM | 6.93 µM | 16 µM | 9.28 µM | 14.2 µM | 8.59 µM
8 | O=c1[nH]cc(F)c(=O)[nH]1 [FLUOROURACIL] | 0.84 µM | 1.94 µM | 2.65 µM | 7.75 µM | 2.88 µM | 25.9 µM | 4.42 µM
9 | Cc1cc(C(=O)Nc2cccc(-c3oc4cc(-c5ccc(F)cc5)ccc4c(=O)c3O)c2)ccc1F | 12.1 µM | 18.9 µM | 11.5 µM | 7.44 µM | 9.54 µM | 5.42 µM | 7.71 µM
10 | Cc1ccccc1C(=O)Nc1cccc(-c2oc3cc(-c4ccc(F)cc4)ccc3c(=O)c2O)c1 | 24.8 µM | 11.9 µM | 17.6 µM | 4.91 µM | 19.4 µM | 9.9 µM | 2.28 µM
11 | O=C(Nc1cccc(-c2oc3cc(-c4ccc(F)cc4)ccc3c(=O)c2O)c1)c1cnc(Cl)nc1Cl |  |  | > 100 µM |  | > 100 µM |  | 
12 | O=C(Nc1cccc(-c2oc3cc(-c4ccc(F)cc4)ccc3c(=O)c2O)c1)c1ccc(Br)cc1F |  |  | 46.1 µM |  | > 100 µM |  | 
13 | O=C(Nc1cccc(-c2oc3cc(-c4ccc(F)cc4)ccc3c(=O)c2O)c1)c1ccc(C(F)(F)F)cc1 | 33 µM | 17.4 µM | 19.4 µM | 29.4 µM | 42.7 µM | 7.35 µM | 32.6 µM
14 | COc1ccc(C(=O)Nc2cccc(-c3oc4cc(-c5ccc(F)cc5)ccc4c(=O)c3O)c2)c(F)c1 | 15.3 µM | 16.1 µM | 40 µM | 17.6 µM | 45.3 µM | 24.4 µM | 20 µM
15 | COc1ccc(C(=O)Nc2cccc(-c3oc4cc(-c5ccc(F)cc5)ccc4c(=O)c3O)c2)cc1 | 21.1 µM | 4.82 µM | 8.7 µM | 16.5 µM | 8.42 µM | 5.49 µM | 6.25 µM
16 | COc1ccccc1C(=O)Nc1cccc(-c2oc3cc(-c4ccc(F)cc4)ccc3c(=O)c2O)c1 | 6.37 µM | 14.1 µM | 11.7 µM | 5.11 µM | 14.5 µM | 9.05 µM | 2.1 µM
17 | Cc1ccc(C(=O)Nc2cccc(-c3oc4cc(-c5ccc(F)cc5)ccc4c(=O)c3O)c2)cc1 | 12.9 µM | 6.19 µM | 6.91 µM | 4.35 µM | 2.32 µM | 7.11 µM | 2.4 µM
18 | N#Cc1ccc(C(=O)Nc2cccc(-c3oc4cc(-c5ccc(F)cc5)ccc4c(=O)c3O)c2)cc1 | 31.8 µM | 23.3 µM | 2.36 µM | 11.6 µM | 7.11 µM | 2.99 µM | 2.66 µM
19 | CCc1ccc(C(=O)Nc2cccc(-c3oc4cc(-c5ccc(F)cc5)ccc4c(=O)c3O)c2)cc1 | 24.6 µM | 21 µM | 18.5 µM | 9.07 µM | 20.6 µM | 13.2 µM | 22.8 µM
20 | O=C(Nc1cccc(-c2oc3cc(-c4ccc(F)cc4)ccc3c(=O)c2O)c1)c1ccc(Br)cc1 | 25.4 µM | 9.74 µM | 13.5 µM | 24.9 µM | 13.9 µM | 8.63 µM | 24 µM
21 | Cc1cccc(C(=O)Nc2cccc(-c3oc4cc(-c5ccc(F)cc5)ccc4c(=O)c3O)c2)c1 | 10.9 µM | 6.65 µM | 16.4 µM | 2.84 µM | 13.5 µM | 8.03 µM | 7.85 µM
22 | O=C(Nc1cccc(-c2oc3cc(-c4ccc(F)cc4)ccc3c(=O)c2O)c1)c1ccc(F)cc1F | 9.64 µM | 10.7 µM | 20.5 µM | 11.2 µM | 26.4 µM | 6.98 µM | 13.5 µM
23 | COc1cc(OC)cc(C(=O)Nc2cccc(-c3oc4cc(-c5ccc(F)cc5)ccc4c(=O)c3O)c2)c1 | 19.6 µM | 2.7 µM | 2.39 µM | 4.04 µM | 23.5 µM | 6.25 µM | 3.47 µM
24 | O=C(Nc1cccc(-c2oc3cc(-c4ccc(F)cc4)ccc3c(=O)c2O)c1)c1ccc(Cl)cc1 | 9.14 µM | 3.67 µM | 10.8 µM | 12.8 µM | 11 µM | 4.03 µM | 4.73 µM
25 | O=C(Nc1cccc(-c2oc3cc(-c4ccc(F)cc4)ccc3c(=O)c2O)c1)c1ccc([N+](=O)[O-])cc1 | 18.2 µM | 12.3 µM | 2.44 µM | 14.7 µM | 1.86 µM | 5.64 µM | 3.97 µM
26 | O=C(Nc1cccc(-c2oc3cc(-c4ccc(F)cc4)ccc3c(=O)c2O)c1)c1ccc(-c2ccccc2)cc1 |  | > 100 µM | > 100 µM | 63.2 µM | 88.5 µM | 44.1 µM | 38.5 µM
